# In the library only some 2.9% were active in any assay of this set; here they are far more common.
# SENP1 inh: inhibitors of human SENP1 SUMO protease catalytic domain | Q9P0U3 | recombinant SENP1 catalytic domain, CyPet-SUMO1-YPet FRET cleavage | inhibition, % at 10 µM | 0.21% of 360,000 active;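 active = inhibition at least 30% at 10 µM, raw YFP signal under a set limit, fluorescence ratio 0.5 to 1.5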
#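 Material: hSENP1 catalytic domain, recombinant; medium: Tris pH 8 with BME, BSA, NP40 and catalase; compound: single concentration of 10 µM compound, 0.5% DMSO final; technique: FRET read of cyan and yellow fluorescence; timing: 50 min enzyme reaction, room temperature, light-protected; reagent: SFCypet-SUMO1-SFYpet substrate at 25 nM; control set: no-enzyme low, enzyme-DMSO high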
# SENP8 block-1: inhibitors of human SENP8 protease; Q96LD8; purified SENP8, Z-RLRGG-aminoluciferin cleavage, luminescence; inhibition, % at 10 µM; 1.2% of 330,000 active; in the data active = inhibition above about 50%
# SENP6 inh: SENP6 protease inhibition; 1.8% of 330,000 active; inhibition, % at 10 µM; AID 2599; Recombinant SENP6 catalytic domain, aminoluciferin luminescence; Q9GZR1;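 active = inhibition above about 50% at the single tested dose, limit read from the data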
# Target sequence (Q9GZR1 628-1112 limits assumed): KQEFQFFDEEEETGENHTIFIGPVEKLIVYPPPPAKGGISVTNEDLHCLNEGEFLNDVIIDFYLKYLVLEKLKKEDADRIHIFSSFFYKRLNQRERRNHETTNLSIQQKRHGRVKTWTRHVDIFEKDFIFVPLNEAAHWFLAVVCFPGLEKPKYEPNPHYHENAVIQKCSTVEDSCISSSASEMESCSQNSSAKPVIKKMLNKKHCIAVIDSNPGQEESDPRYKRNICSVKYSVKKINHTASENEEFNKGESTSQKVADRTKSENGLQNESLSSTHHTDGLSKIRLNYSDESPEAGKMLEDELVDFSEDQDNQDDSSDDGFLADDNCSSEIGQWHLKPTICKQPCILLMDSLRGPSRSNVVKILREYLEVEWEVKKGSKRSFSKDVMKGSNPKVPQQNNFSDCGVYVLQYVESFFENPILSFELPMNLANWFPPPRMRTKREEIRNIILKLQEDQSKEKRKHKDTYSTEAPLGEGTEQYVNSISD
# HSP90 inh: HSP90 refolding inhibition in rabbit reticulocyte lysate. luciferase refolding luminescence, 3 h. inhibition, % at 5.6 µM. 0.91% of 290,000 active;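 active = inhibition above the screen-wide mean plus 3 SD, computed separately per campaign, cut at about 16% in these data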;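 also: inhibitors lower the luminescence because luciferase stays unfolded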
# SENP7 inh: blocks the human protease SENP7. Q9BQF6. recombinant SENP7, Z-RLRGG-aminoluciferin luminescence, 40 min. inhibition, % at 5 µM. 1.5% of 330,000 active. AID 434973;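 active = inhibition above about 50% at the single test dose, limit read from the data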
# SENP8 block-2: blocks human SENP8 cleavage of Nedd8 substrate. Q96LD8. AID 602440. inhibition, % at 20 µM. 0.64% of 360,000 active. recombinant SENP8, Nedd8 substrate fluorescence; in the data active = inhibition mostly above about 40%, no sharp cut-off; inactive = mostly below about 27%
# SENP8 confirm: confirmation of human SENP8 protease inhibitors; inhibition, % at 12.5 µM; shares compounds with SENP7 inh; 40% of 6,200 active; AID 488912; Recombinant SENP8, Z-RLRGG-aminoluciferin luminescence, 60 min;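 active = mean inhibition across replicates above about 50%, limit read from the data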
# SENP6 confirm: confirmation of human SENP6 protease inhibitors; inhibition, % at 12.5 µM; shares compounds with SENP7 inh; recombinant SENP6, Z-RLRGG-aminoluciferin luminescence; 58% of 6,200 active
# SENP7 confirm: human SENP7 inhibition, confirmed | shares compounds with SENP7 inh | recombinant SENP7, Z-RLRGG-aminoluciferin luminescence, 40 min | inhibition, % at 12.5 µM | 69% of 6,200 active
# Casp3 SENP sel: inhibits human caspase-3 in SENP selectivity test; shares compounds with SENP7 inh; purified caspase-3, Z-DEVD-aminoluciferin luminescence, 60 min; inhibition, % at 12.5 µM; 60% of 6,200 active;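 active = mean inhibition above about 50%, limit read from the data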
# SENP luc ctr: counter-screen for SENP inhibitors: luminescence interference; Pre-incubated SENP8/Z-RLRGG-aminoluciferin, luciferase luminescence interference; inhibition, % at 12.5 µM; 39% of 6,200 active; AID 488919; shares compounds with SENP7 inh;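 active = mean inhibition above about 50% when retested at one dose, limit read from the data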
# Hits are given with their value; . = inactive; / = not tested or not shown.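 The calls were made as follows, unless noted: active = mean inhibition above about 50% in the one-dose retest (limit read from the data); inactive = the rest.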
SMILES,SENP1 inh,SENP8 block-1,SENP6 inh,HSP90 inh,SENP7 inh,SENP8 block-2,SENP8 confirm,SENP6 confirm,SENP7 confirm,Casp3 SENP sel,SENP luc ctr
CSc1nsc2nc(=O)c(/C=C3\C=Nc4ccccc43)c(N)n12,.,72,86,.,.,.,69,72,92,.,76
COC(=O)Cc1ccc(NC(=O)c2ccc(Br)o2)cc1,.,.,51,.,.,.,.,.,68,70,.
O=C(COC(=O)c1cccc(NC(=O)c2ccco2)c1)c1ccc(Br)cc1,.,.,70,.,72,.,.,61,78,.,.
Nc1ccc(-c2nc3ccc([N+](=O)[O-])cc3[nH]2)cc1,49,.,50,.,.,.,.,.,73,.,.
O=C1/C(=C/c2cccs2)COc2ccccc21,.,81,98,.,83,.,86,92,90,69,94
CSc1ncccc1C(=O)OCc1ccc(COC(=O)c2cccnc2SC)cc1,/,/,/,.,/,/,/,/,/,/,/
O=C(COc1ccccc1-c1ccccc1)NN=C1CCCC1,.,.,.,.,.,.,/,/,/,/,/
COc1ccc(-c2csc(Nc3cccc(C)n3)n2)cc1C,.,/,/,.,/,.,/,/,/,/,/
Oc1ccc(Br)cc1C=Nc1ccc(Cl)cc1,.,.,.,.,.,.,/,/,/,/,/
CS(=O)(=O)c1ccc(-c2sc3ccccc3c2C(=O)NCCCN2CCOCC2)cc1,.,.,.,/,.,.,/,/,/,/,/
Cc1ccc(Nc2c(-c3ccc(N(C)C)cc3)nc3ncccn23)cc1,.,.,.,.,.,.,/,/,/,/,/
N#Cc1c(N)n(CCc2ccc(F)cc2)c2nc3ccccc3nc12,.,.,62,.,.,.,.,.,.,.,.
O=C(Nc1ccccc1)c1ccc(Br)o1,.,.,.,.,.,.,/,/,/,/,/
CC1CCC(NC(=O)C2CC(=O)N(c3ccc4c(c3)OCCO4)C2)CC1 (stereo not given),.,.,.,.,.,.,/,/,/,/,/
C/C(=N\N(C)C)C1=C(O)c2ccccc2C1=O,.,.,.,.,.,.,/,/,/,/,/
Cc1cc(C(=O)Nc2ccc([N+](=O)[O-])cn2)cs1,.,.,51,.,51,.,.,.,77,75,.
CCCc1ccc(OC(=O)c2ccc(O)cc2Cl)cc1,.,66,61,.,.,.,58,73,90,.,.
Cc1cccc(C(=O)Nc2sc3c(c2C(=O)O)CCC3)c1,.,96,99,.,87,.,96,96,100,95,94
O=C(COc1ncnc2ccccc12)NCCc1ccccc1,.,.,.,.,.,.,/,/,/,/,/
Oc1cccc2c(NC(=S)Nc3ccc(OC(F)F)cc3)cccc12,.,80,94,.,.,.,.,.,.,.,.
COc1ccc(N=C(C)C2=C(O)c3ccccc3C2=O)cc1,.,73,87,.,77,.,.,74,71,.,.
COc1ccc(C(CNc2ccc(S(C)(=O)=O)cc2[N+](=O)[O-])N(C)C)cc1OC (stereo not given),.,.,.,.,.,.,/,/,/,/,/
CCOc1ccc(-n2cc(-c3ccc(OC)c(OC)c3)[nH]c2=S)cc1,.,53,73,.,.,.,.,.,.,.,.
O=C(O)c1cccc(C(=O)Nc2cccc(NC(=O)C3CCCO3)c2)c1 (stereo not given),.,.,56.6,.,.,.,74.1,71.2,90.8,66.6,.
O=c1[nH]c(NCc2ccco2)nnc1Cc1ccccc1Cl,.,.,.,.,.,.,/,/,/,/,/
SMILES,SENP1 inh,SENP8 block-1,SENP6 inh,HSP90 inh,SENP7 inh,SENP8 block-2,SENP8 confirm,SENP6 confirm,SENP7 confirm,Casp3 SENP sel,SENP luc ctr
O=C(O)c1cccc(N2C(=O)c3ccc(Oc4ccc(Cl)cc4)cc3C2=O)c1,.,.,.,.,.,.,/,/,/,/,/
Cc1[nH]n(-c2ccccc2)c(=O)c1N=Nc1ccccc1,.,.,.,.,.,.,/,/,/,/,/
CCCCSc1nc2sc3c(c2c(=O)[nH]1)CC(C)(CC)OC3 (stereo not given),.,.,.,.,.,.,/,/,/,/,/
COc1c(Cl)cccc1-c1cn2ccc(C)cc2n1,.,84,90,.,94,.,90,91,100,90,.
COc1ccc(C(=O)CC2OC(=O)c3ccccc32)cc1OC (stereo not given),.,.,.,.,.,.,/,/,/,/,/
O=C(Nc1ccc2c(c1)CCC2)c1ccc(Br)o1,.,79,90,.,89,.,88,87,99,86,87
O=C(Nc1ccc(C(=O)O)cc1)/C(=C\C=C\c1ccccc1)NC(=O)c1ccccc1Br,.,.,.,.,.,.,/,/,/,/,/
O=C1C(C2=C(O)c3ccccc3C2=O)=Nc2ccccc21,.,79,89,.,.,60,.,95,100,60,.
Cc1cc(=O)[nH]c(N/N=C/c2cc(C)n(-c3ccccc3)c2C)n1,.,.,65.8,.,.,.,66.2,63.5,87.3,76.5,.
CC(=O)Nc1nc2ccc(-c3nc4ccccc4o3)cc2s1,.,.,.,.,64.3,.,.,.,.,.,.
Cc1ccc(C2CCN(C(=O)Nc3ccc(F)cc3)C2)cc1 (stereo not given),.,.,60.9,.,.,.,.,.,.,.,.
CCOC(=O)c1ccccc1N/C=C/C(=O)c1ccccc1,.,.,50,.,.,.,.,.,64,.,.
Cn1cccc1C(=O)C(=O)Nc1ccccc1,.,80.0,92.2,.,93.9,.,89.0,89.8,99.8,95.3,88.5
O=C(Nc1ccc2c(c1)OCO2)c1ccc(Br)o1,.,58,65,.,.,.,.,65,90,82,67
NC(=O)CC(NC(=O)Cc1ccc(Br)cc1)c1ccc(NCCc2ccccc2F)c([N+](=O)[O-])c1 (stereo not given),.,.,.,/,.,.,/,/,/,/,/
CCOc1ccc(NC(=O)C(C)Oc2ccc(C#N)cc2)cc1S(=O)(=O)N1CCCC1 (stereo not given),.,.,.,/,.,.,/,/,/,/,/
CC(Cn1cncn1)C(=O)N1CCN(S(=O)(=O)c2ccccc2)CC1 (stereo not given),.,.,.,.,.,.,/,/,/,/,/
CC1CCN(S(=O)(=O)c2cnc[nH]2)CC1,.,.,.,.,.,.,/,/,/,/,/
CC(/C=N\NC(=O)c1cc(C)oc1C)=C\c1ccccc1,.,72,.,.,82,.,.,.,.,.,.

# Screening data from PubChem.
